# Results as given in ChEMBL document CHEMBL5223178, “Macrocyclic Retinoic Acid Receptor-Related Orphan Receptor C2 Inverse Agonists” (ACS Med Chem Lett, 2023).
# pIC50, pKi: −log10 of the molar value.
# What was measured:
# [1] = Passive apparent permeability in MDCKII-LE cells; assay type: ADME, cell-based, Canis lupus familiaris; conditions: dog, MDCK
# Method in brief: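 Passive permeability measured across RRCK (MDCKII-LE) cell monolayers. Values are means of two or more independent assays.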
# [2] = Lipophilicity, log D of the compound at pH 7.4 by reverse phase HPLC; assay type: physicochemical; conditions: buffer
# Method in brief: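 LogD at pH 7.4 determined by reverse-phase HPLC. Values are means of two or more independent assays.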
# [3] = biological target: Voltage-gated inwardly rectifying potassium channel KCNH2 (Homo sapiens, UniProt Q12809); assay: Displacement of [3H]-dofetilide from human ERG; assay type: toxicity
# Method in brief: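 Binding assay measuring displacement of [3H]dofetilide. Values are means of two or more independent assays.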
# [4] = Inhibition of IL-17A production in human Th17 cells incubated for 6 days […]; assay type: functional, cell-based; conditions: Th17, 144 h
# Method in brief: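 Inhibition of IL-17A production by human primary Th17 cells. Values are means of two or more independent assays.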
# [5] = Inverse agonist activity at 6His-tagged RORC2 LBD (unknown origin) expressed in Escherichia coli assessed as inhibition of biotinylated SRC1-2 derived CPSSHSSLTERHKILHRLLQEGSPS-NH2 containing LXXLL coactivator peptide incubated for 3 hrs by TR-FRET assay; set-up: species or system Homo sapiens
# Method in brief: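 TR-FRET cofactor recruitment measuring displacement of SRC1-2 coactivator peptide binding to histidine-tagged RORC2 ligand-binding domain. Values are means of two or more independent assays.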
# [6] = Clearance in human liver microsomes; assay type: ADME, Microsome; conditions: read-out: CLH
# Homo sapiens [7] = assay: Ex vivo drug penetration in human abdominal skin applied topically using flow-through diffusion cell assessed as compound concentration in skin epidermis measured upto 24 hrs by LC-MS/MS based in vitro skin penetration assay; assay type: functional; conditions: Abdomen skin
# Method in brief: (§1)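 Ex vivo human skin dosed topically with a 2.75% (w/w) formulation in 30% ethanol, 30% PEG400, 20% diethylene glycol monoethyl ether and 20% glycerin (w/w). Cumulative amount in receptor solution (ng/cm2) was followed over 24 h. At 24 h, excess surface compound was removed, and epidermis and dermis were separated and homogenized to measure concentration (μg/g). Results are means with SEM.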
# PXR (NR1I2) = biological target: T1, PXR (NR1I2) (Homo sapiens, UniProt O75469); assay: Agonist activity at PXR in human HeLa cells assessed as increase in NR activity at 10 uM relative to control; assay type: cell-based; conditions: read-out: Activity
# T1 sequence (O75469 whole entry): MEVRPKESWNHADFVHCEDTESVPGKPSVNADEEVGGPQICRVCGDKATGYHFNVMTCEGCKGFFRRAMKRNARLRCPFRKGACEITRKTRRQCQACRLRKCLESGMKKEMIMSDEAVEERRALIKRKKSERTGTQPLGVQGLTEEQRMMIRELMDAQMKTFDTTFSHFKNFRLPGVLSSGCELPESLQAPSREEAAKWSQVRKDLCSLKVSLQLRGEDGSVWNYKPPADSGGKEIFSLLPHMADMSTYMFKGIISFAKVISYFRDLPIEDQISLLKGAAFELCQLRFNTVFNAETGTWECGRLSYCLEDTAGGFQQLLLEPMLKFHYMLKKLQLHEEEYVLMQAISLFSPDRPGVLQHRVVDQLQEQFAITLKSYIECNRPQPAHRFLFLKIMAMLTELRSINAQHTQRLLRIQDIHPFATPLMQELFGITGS
# Method in brief: (§2)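 Multiplexed trans-FACTORIAL profiling: cells transfected with ligand-binding-domain chimeric constructs of 48 nuclear receptors fused to GAL4 DNA. Reporter RNA levels were measured. Compound was tested at 1 and 10 μM. Readout was fold change versus control, with a 20% change as the threshold for antagonist (reduction) or agonist (increase) effect.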
# [8] = biological target: T2, Nuclear receptor ROR-beta (Homo sapiens, UniProt Q92753); assay: Inverse agonist activity at 6His-tagged RORB LBD (unknown origin) expressed in Escherichia coli assessed as inhibition of biotinylated SRC1-2 derived CPSSHSSLTERHKILHRLLQEGSPS-NH2 containing LXXLL coactivator peptide incubated for 3 hrs by TR-FRET assay
# T2 sequence (Q92753 whole entry): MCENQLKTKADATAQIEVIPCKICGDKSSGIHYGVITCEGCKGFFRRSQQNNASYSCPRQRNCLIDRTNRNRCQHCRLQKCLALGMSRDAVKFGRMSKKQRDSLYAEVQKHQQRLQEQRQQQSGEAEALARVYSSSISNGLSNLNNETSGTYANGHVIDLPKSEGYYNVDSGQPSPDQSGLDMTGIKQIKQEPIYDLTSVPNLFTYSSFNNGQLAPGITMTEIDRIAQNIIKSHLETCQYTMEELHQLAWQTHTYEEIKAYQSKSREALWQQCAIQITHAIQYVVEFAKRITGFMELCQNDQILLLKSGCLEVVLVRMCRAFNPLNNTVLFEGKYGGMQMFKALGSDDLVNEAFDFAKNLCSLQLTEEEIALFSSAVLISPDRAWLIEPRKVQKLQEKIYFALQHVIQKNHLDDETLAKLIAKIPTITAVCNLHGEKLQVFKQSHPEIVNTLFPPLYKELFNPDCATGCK
# Homo sapiens [9] = assay: Ex vivo drug penetration in human abdominal skin applied topically using flow-through diffusion cell assessed as compound concentration in dermis layers measured upto 24 hrs by LC-MS/MS based in vitro skin penetration assay; assay type: functional, Abdomen skin; method in brief: as §1
# Homo sapiens [10] = assay: Ex vivo drug penetration in human abdominal skin applied topically using flow-through diffusion cell assessed as compound flux through skin measured upto 24 hrs by LC-MS/MS based in vitro skin penetration assay; assay type: functional; conditions: Abdomen skin; method in brief: as §1
# HeLa = assay: Antagonist activity at RORC2 in human HeLa cells assessed as reduction in NR activity at 1 to 10 uM relative to control; assay type: cell-based; set-up: scale not given: the % may be the effect or the level left; conditions: dose 1-10 µM; method in brief: as §2
# [11] = biological target: T3, Nuclear receptor ROR-alpha (Homo sapiens, UniProt P35398); assay: Inverse agonist activity at 6His-tagged RORA LBD (unknown origin) expressed in Escherichia coli assessed as inhibition of biotinylated SRC1-2 derived CPSSHSSLTERHKILHRLLQEGSPS-NH2 containing LXXLL coactivator peptide incubated for 3 hrs by TR-FRET assay
# T3 sequence (P35398 whole entry): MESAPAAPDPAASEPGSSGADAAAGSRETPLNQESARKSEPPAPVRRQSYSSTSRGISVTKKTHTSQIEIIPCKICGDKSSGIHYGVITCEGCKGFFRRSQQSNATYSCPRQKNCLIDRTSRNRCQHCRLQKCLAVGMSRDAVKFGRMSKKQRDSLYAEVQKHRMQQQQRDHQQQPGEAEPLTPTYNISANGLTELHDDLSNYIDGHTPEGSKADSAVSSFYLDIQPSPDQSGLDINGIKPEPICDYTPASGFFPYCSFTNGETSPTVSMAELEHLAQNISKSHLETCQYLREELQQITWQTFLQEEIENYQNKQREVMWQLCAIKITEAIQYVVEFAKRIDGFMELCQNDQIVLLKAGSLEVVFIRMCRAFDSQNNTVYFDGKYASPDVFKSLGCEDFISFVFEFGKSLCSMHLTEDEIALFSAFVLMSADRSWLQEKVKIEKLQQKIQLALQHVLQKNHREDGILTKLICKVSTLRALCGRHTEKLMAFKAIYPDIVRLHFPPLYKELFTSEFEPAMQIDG
# Voltage-gated inwardly rectifying potassium channel KCNH2, sequence (Q12809 whole entry): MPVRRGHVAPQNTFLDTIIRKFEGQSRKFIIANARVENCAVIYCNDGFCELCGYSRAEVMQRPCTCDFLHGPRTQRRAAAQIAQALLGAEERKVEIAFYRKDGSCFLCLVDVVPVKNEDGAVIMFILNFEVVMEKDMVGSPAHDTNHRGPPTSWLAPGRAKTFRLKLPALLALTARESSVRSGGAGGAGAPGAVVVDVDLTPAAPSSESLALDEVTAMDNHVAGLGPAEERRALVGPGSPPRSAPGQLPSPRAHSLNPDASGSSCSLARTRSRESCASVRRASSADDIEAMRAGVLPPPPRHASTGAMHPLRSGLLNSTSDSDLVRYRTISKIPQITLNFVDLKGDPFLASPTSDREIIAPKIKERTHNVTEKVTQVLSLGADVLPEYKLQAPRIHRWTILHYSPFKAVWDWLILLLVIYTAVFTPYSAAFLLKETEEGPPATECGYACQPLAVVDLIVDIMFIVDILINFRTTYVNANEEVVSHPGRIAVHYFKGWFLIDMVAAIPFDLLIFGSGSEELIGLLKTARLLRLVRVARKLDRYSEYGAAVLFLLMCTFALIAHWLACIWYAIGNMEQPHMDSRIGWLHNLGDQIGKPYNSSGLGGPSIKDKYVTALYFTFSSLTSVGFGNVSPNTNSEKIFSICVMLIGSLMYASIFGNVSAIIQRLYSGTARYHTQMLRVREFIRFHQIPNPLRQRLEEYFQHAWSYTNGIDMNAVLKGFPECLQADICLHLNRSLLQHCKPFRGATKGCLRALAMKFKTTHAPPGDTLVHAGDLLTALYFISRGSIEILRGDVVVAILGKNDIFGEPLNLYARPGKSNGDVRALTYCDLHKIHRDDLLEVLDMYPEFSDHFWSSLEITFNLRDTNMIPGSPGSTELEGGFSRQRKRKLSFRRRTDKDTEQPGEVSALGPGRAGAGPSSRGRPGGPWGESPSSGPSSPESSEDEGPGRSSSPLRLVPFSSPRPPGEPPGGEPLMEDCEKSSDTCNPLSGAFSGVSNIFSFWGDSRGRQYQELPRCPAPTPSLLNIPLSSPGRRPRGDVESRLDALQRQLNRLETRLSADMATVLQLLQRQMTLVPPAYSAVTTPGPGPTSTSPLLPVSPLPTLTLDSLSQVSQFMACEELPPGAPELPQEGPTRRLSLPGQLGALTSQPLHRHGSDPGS
smiles,measurement,setting,value
Cc1c(CN2CCN(C(=O)C3CCCC3)[C@@H](C)C2)cc(F)cc1NS(=O)(=O)c1ccc(F)cc1,Papp,[1],1.3 ×10⁻⁶ cm/s
same,chromatographic logD,[2],5.3
same,pKi,[3],5.40
same,pIC50,[4],8.19
same,pIC50,[5],8.68
same,microsomal CLint,[6],68 µL/min/mg
Cc1c(CN2CCN(C(=O)C3CCCC3)[C@@H](C)C2)cc(F)cc1NC(=O)c1cccc(C#N)c1,Papp,[1],6.5 ×10⁻⁶ cm/s
same,chromatographic logD,[2],4.5
same,pKi,[3],5.44
same,pIC50,[4],7.80
same,pIC50,[5],8.27
same,microsomal CLint,[6],239 µL/min/mg
O=C(CC1CC1)N1CCN2Cc3cc(F)cc(c3)NS(=O)(=O)CCCCCC1C2 (stereo not drawn),Papp,[1],11.7 ×10⁻⁶ cm/s
same,chromatographic logD,[2],3.6
same,pIC50,[4],< 5.00
same,pIC50,[5],5.62
same,microsomal CLint,[6],80 µL/min/mg
Cc1c2cc(F)cc1NS(=O)(=O)CCCCC[C@H]1CN(CCN1C(=O)C(C)C)C2,Papp,[1],19 ×10⁻⁶ cm/s
same,chromatographic logD,[2],3.8
same,pKi,[3],4.72
same,pIC50,[4],7.06
same,pIC50,[5],8.28
same,microsomal CLint,[6],205 µL/min/mg
Cc1c(CN2CCN(C(=O)CC3CC3)[C@@H](C)C2)cc(F)cc1NS(=O)(=O)c1ccc(F)cc1,Papp,[1],4.5 ×10⁻⁶ cm/s
same,chromatographic logD,[2],4.7
same,pKi,[3],5.74
same,pIC50,[4],6.85
same,pIC50,[5],7.92
same,microsomal CLint,[6],53 µL/min/mg
Cc1c2cc(F)cc1NS(=O)(=O)NCCCCC1CN(CCN1C(=O)CC1CC1)C2 (stereo not drawn),Papp,[1],18.4 ×10⁻⁶ cm/s
same,chromatographic logD,[2],2.9
same,pIC50,[4],6.77
same,pIC50,[5],6.82
same,microsomal CLint,[6],160 µL/min/mg
Cc1c2cc(F)cc1NS(=O)(=O)CCCCC1CN(CCN1C(=O)CC1CC1)C2 (stereo not drawn),Papp,[1],24.7 ×10⁻⁶ cm/s
same,chromatographic logD,[2],3.3
same,pIC50,[4],5.59
same,pIC50,[5],6.21
same,microsomal CLint,[6],71 µL/min/mg
Cc1c2cccc1NS(=O)(=O)CCCCC[C@H]1CN(CCN1C(=O)C(C)C)C2,Papp,[1],24 ×10⁻⁶ cm/s
same,Drug uptake,Homo sapiens [7],92.7 µg/g
same,chromatographic logD,[2],3.4
same,activity at 10 µM,PXR (NR1I2),> 20%
same,pIC50,[8],< 4.60
same,pKi,[3],4.43
same,pIC50,[4],7.55
same,Activity,Homo sapiens [9],18.3 µg/g
same,pIC50,[5],8.03
same,Drug uptake,Homo sapiens [10],28.1 ng/cm2/h
same,Activity,HeLa,> 20%
same,microsomal CLint,[6],223 µL/min/mg
same,pIC50,[11],< 4.60
Cc1c2cc(F)cc1NS(=O)(=O)CCCCCC1CN(CCN1C(=O)CC1CC1)C2 (stereo not drawn),Papp,[1],12.4 ×10⁻⁶ cm/s
same,chromatographic logD,[2],3.2
same,pIC50,[4],7.26
same,pIC50,[5],7.16
same,microsomal CLint,[6],260 µL/min/mg
Cc1c2cc(F)cc1NS(=O)(=O)CCCOCC1CN(CCN1C(=O)CC1CC1)C2 (stereo not drawn),chromatographic logD,[2],2.1
same,pIC50,[4],6.96
same,pIC50,[5],6.92
same,microsomal CLint,[6],55 µL/min/mg
Cc1c2cc(Cl)cc1NS(=O)(=O)CCCCC[C@H]1CN(CCN1C(=O)C(C)C)C2,Papp,[1],17 ×10⁻⁶ cm/s
same,chromatographic logD,[2],4.3
same,pKi,[3],4.96
same,pIC50,[4],8.66
same,pIC50,[5],8.62
same,microsomal CLint,[6],200 µL/min/mg
Cc1c2cc(F)cc1NS(=O)(=O)N(C)CCCCC1CN(CCN1C(=O)CC1CC1)C2 (stereo not drawn),Papp,[1],21 ×10⁻⁶ cm/s
same,chromatographic logD,[2],3.5
same,pIC50,[4],7.59
same,pIC50,[5],7.85
same,microsomal CLint,[6],> 320 µL/min/mg
Cc1c2cc(C#N)cc1NS(=O)(=O)CCCCC[C@H]1CN(CCN1C(=O)C(C)C)C2,Papp,[1],22 ×10⁻⁶ cm/s
same,chromatographic logD,[2],2.9
same,pKi,[3],4.77
same,pIC50,[4],7.19
same,pIC50,[5],7.57
same,microsomal CLint,[6],130 µL/min/mg
